Experimental data taken from ChEMBL document CHEMBL1126276, “Synthesis and antimalarial properties of 1-imino derivatives of 7-chloro-3-substituted-3,4-dihydro-1,9(2H,10H)-acridinediones and related structures” (J Med Chem, 1992).
“And” between values parts separate entries of the source, which are not always exact repeats. Identical values can stand only once.

How the values were obtained:
Assay type in all cases: functional
Plasmodium berghei [1] = assay: Antimalarial activity in Plasmodium berghei infected mice (Mus musculus) after subcutaneous 160 mg/kg dose
How it was run: (§1)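 Normal drug-sensitive P. berghei strain in mice. Compound dissolved or suspended in sesame or peanut oil, given parenterally as a single subcutaneous dose 72 h postinfection.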

Plasmodium berghei [2] = assay: Antimalarial activity in Plasmodium berghei infected mice (Mus musculus) after subcutaneous 320 mg/kg dose; how it was run: as §1
Plasmodium berghei [3] = assay: Antimalarial activity in Plasmodium berghei infected mice (Mus musculus) after subcutaneous 640 mg/kg dose; how it was run: as §1
Plasmodium berghei [4] = assay: (§2) Antimalarial activity in Plasmodium berghei infected mice (Mus musculus) after 80 mg/kg subcutaneous dose; how it was run: as §1
Plasmodium berghei [5] = assay: Antimalarial activity in Plasmodium berghei infected mice (Mus musculus) after 160 mg/kg subcutaneous dose
How it was run: (§3)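 […] in mice infected with a normal drug-sensitive P. berghei strain. Compound dissolved or suspended in sesame or peanut oil, given as a single subcutaneous dose 72 h postinfection.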

Plasmodium berghei [6] = assay: Antimalarial activity in Plasmodium berghei infected mice (Mus musculus) after 20 mg/kg subcutaneous dose; how it was run: as §3
Plasmodium berghei [7] = assay: as §2; how it was run: as §3; remark: listed apart in the source
Plasmodium berghei [8] = assay: Antimalarial activity in Plasmodium berghei infected mice (Mus musculus) after 40 mg/kg subcutaneous dose; how it was run: as §3
Plasmodium berghei [9] = assay: Antimalarial activity Plasmodium berghei infected mice (Mus musculus) after 640 mg/kg subcutaneous dose; how it was run: as §3

SMILES | No. of cured mice (Plasmodium berghei [1]) | No. of cured mice (Plasmodium berghei [2]) | No. of cured mice (Plasmodium berghei [3]) | No. of cured mice (Plasmodium berghei [4]) | Delta mean survival time (Plasmodium berghei [5]) | Delta mean survival time (Plasmodium berghei [6]) | Delta mean survival time (Plasmodium berghei [7]) | Delta mean survival time (Plasmodium berghei [8]) | Delta mean survival time (Plasmodium berghei [9]) | Delta mean survival time (Plasmodium berghei [9]; 640 mg/kg)
O=c1c2c(n(O)c3ccc(Cl)cc13)CC(c1ccc(Cl)c(Cl)c1)C/C2=N\CCCN(CCO)CCO (stereo not drawn) | 4 | 5 | 5 | 1 | 10.6 | 1.2 | 7.9 | 5.6 | – | –
Cc1ccc(C2CC(=O)c3c(n(O)c4ccc(Cl)cc4c3=O)C2)cc1 (stereo not drawn) | – | – | – | – | 3.1 | 0.8 | 2.8 | 0.6 | 6.9 | –
COc1ccc(C2C/C(=N\CCCN(C)C)c3c(nc4ccc(Cl)cc4c3O)C2)cc1 (stereo not drawn) | – | – | 1 | – | 4.5 | – | – | 0.5 | 11.2 | –
COc1ccccc1C1C/C(=N\CCCN(C)C)c2c(nc3ccc(Cl)cc3c2O)C1 (stereo not drawn) | – | – | 2 | – | 6.7 | – | – | 1.7 | 6.4 | –
CN(C)CCC/N=C1\CC(c2ccc(C3CCCCC3)cc2)Cc2nc3ccc(Cl)cc3c(O)c21 (stereo not drawn) | 2 | 5 | 3 | – | 10.3 | 2.8 | 7.2 | 7 | 9.6 | –
O=C1CC(c2ccc(C3CCCCC3)cc2)Cc2c1c(=O)c1cc(Cl)ccc1n2O (stereo not drawn) | – | – | – | – | 1.3 | – | – | 0.9 | 4.1 | –
CCN(CC/N=C1\CC(c2ccc(Cl)c(Cl)c2)Cc2c1c(=O)c1cc(Cl)ccc1n2O)CC(C)(C)O (stereo not drawn) | 5 | 5 | – | 4 | – | 6.3 | 8 | 8.2 | – | –
O=C1CC(c2ccccc2C(F)(F)F)Cc2c1c(=O)c1cc(Cl)ccc1n2O (stereo not drawn) | – | – | – | – | 4.5 | 0.6 | – | 2.7 | 8.3 | –
Cc1ccc(C2CC(=O)c3c(nc4ccc(Cl)cc4c3O)C2)cc1 (stereo not drawn) | 2 | – | 2 | – | 8.7 | – | – | 3.9 | 11.7 | –
CCCCNC(CC)C/N=C1\CC(c2cccc(C(F)(F)F)c2)Cc2c1c(=O)c1cc(Cl)ccc1n2O (stereo not drawn) | 5 | 5 | 5 | 1 | – | 5.6 | 10.9 | 6.8 | – | –
O=C1CC2(CCCCC2)Cc2c1c(=O)c1cc(Cl)ccc1n2O | – | – | – | – | 0.2 | – | – | 0 | 0 | –
CN(C)CCC/N=C1\CC(c2ccccc2C(F)(F)F)Cc2c1c(=O)c1cc(Cl)ccc1n2O (stereo not drawn) | 4 | 5 | 5 | 1 | 8 | – | 7.5 | 5.8 | – | –
O=C1c2c(nc3ccc(Cl)cc3c2O)CC(c2ccc(Cl)c(Cl)c2)C1c1ccccc1 (stereo not drawn) | – | – | – | – | 0.4 | – | – | 0 | 1.4 | –
O=C1CC(c2ccc(C(F)(F)F)cc2)Cc2nc3ccc([N+](=O)[O-])cc3c(O)c21 (stereo not drawn) | – | – | 1 | – | 2.8 | 0.7 | – | 4.1 | 6.9 | –
O=C1CC(c2ccc([N+](=O)[O-])cc2)Cc2nc3ccc(Cl)cc3c(O)c21 (stereo not drawn) | – | – | 2 | – | 4.6 | – | – | 0.8 | 13.3 | –
CCN(CCO)CCC/N=C1\CC(c2ccc(Cl)c(Cl)c2)Cc2c1c(=O)c1cc(Cl)ccc1n2O (stereo not drawn) | 3 | 5 | 5 | 1 | 10.1 | – | 9.6 | 8.6 | – | –
CN(C)CCC/N=C1\CC(c2cccc(C(F)(F)F)c2)Cc2nc3ccc(Cl)cc3c(O)c21 (stereo not drawn) | 5 | 5 | 5 | 1 | – | – | 14.6 | 6.6 | – | –
O=c1c2c(n(O)c3ccc(Cl)cc13)CC(c1cccc(C(F)(F)F)c1)C/C2=N\CCCN1CCCC1 (stereo not drawn) | 3 | 5 | 4 | – | 9.6 | – | 6 | 6.2 | 25.6 | –
CC1C(=O)c2c(nc3ccc(Cl)cc3c2O)CC1c1ccc(C(F)(F)F)cc1 (stereo not drawn) | 2 | 5 | 4 | – | 12.8 | 3.9 | 7.5 | 5.7 | 8.8 | –
COc1ccc(C2CC(=O)c3c(nc4ccc(Cl)cc4c3O)C2)cc1 (stereo not drawn) | – | – | – | – | 0.1 | – | – | -0.1 | -0.1 | –
O=C1CC(c2ccccc2Cl)Cc2c1c(=O)c1cc(Cl)ccc1n2O (stereo not drawn) | 1 | – | 4 | – | 4.5 | 1.7 | – | 4.6 | 9 | –
O=C1c2c(nc3ccc(Cl)cc3c2O)CCC1c1ccccc1 (stereo not drawn) | – | – | – | – | 0 | – | 0 | 0.2 | 0 | –
O=C1CC(c2ccncc2)Cc2c1c(=O)c1cc(Cl)ccc1n2O (stereo not drawn) | – | – | – | – | 0.2 | – | – | 0 | 2 | –
O=C1CC(c2ccccc2Cl)Cc2nc3ccc(Cl)cc3c(O)c21 (stereo not drawn) | 1 | – | 1 | – | 0.4 | 1.5 | 5.5 | 2.7 | 9.6 | –
O=C1CC(c2ccc(C(F)(F)F)cc2)Cc2c1c(=O)c1c(Cl)c(Cl)ccc1n2O (stereo not drawn) | 2 | 3 | 2 | – | 7 | 4.5 | 7.8 | 7 | – | 9.8 and 7
CC1C(=O)c2c(n(O)c3ccc(Cl)cc3c2=O)CC1c1ccc(C(F)(F)F)cc1 (stereo not drawn) | 5 | 5 | 5 | 2 | – | 5.2 | 14.1 | 7.8 | – | –
O=C1CC2(CCCCC2)Cc2nc3ccc(Cl)cc3c(O)c21 | – | – | – | – | 0 | – | – | 0.6 | 0.2 | –
O=C1CC(c2ccccc2C(F)(F)F)Cc2nc3ccc(Cl)cc3c(O)c21 (stereo not drawn) | – | – | – | – | 8.5 | – | – | 0.7 | 8.3 | –
